{"source": "ChEMBL document CHEMBL2311271", "about": "(Eur J Med Chem, 2013)"}
{"system": "MCF7", "assay": "Cytotoxicity against human MCF7 cells by MTT assay", "format": "functional, cell-based", "outline": "(§1)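 Cells grown in RPMI-1640 with 10% fetal calf serum plus penicillin and streptomycin, 37 °C, 5% CO₂. Compounds in DMSO, final ≤2% (v/v), tested in 96-well cultures with MTT staining. IC₅₀ = concentration cutting optical density 50% versus untreated cells; three replicate wells per point; mean of three independent determinations.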", "units": {"IC50": "µM"}}
{"compound": "CCCCn1c2cc(OCC(C)C)ccc2c2ccnc(C)c21", "IC50": 21.6}
{"compound": "CCCCn1c2cc(OC(CC)CC)ccc2c2ccnc(C)c21", "IC50": 5.4}
{"compound": "CCCCn1c2cc(OCCCc3ccccc3)ccc2c2ccnc(C)c21", "IC50": 16}
{"compound": "CCCCOc1ccc2c3cc[n+](Cc4ccccc4)c(C)c3n(CC)c2c1", "IC50": 5.9}
{"system": "A-375", "assay": "Cytotoxicity against human A375 cells by MTT assay", "format": "functional, cell-based", "outline": "as §1", "units": {"IC50": "µM"}}
{"compound": "CCCCn1c2cc(OCC(C)C)ccc2c2ccnc(C)c21", "IC50": 18.4}
{"compound": "CCCCn1c2cc(OC(CC)CC)ccc2c2ccnc(C)c21", "IC50": 18.8}
{"compound": "CCCCn1c2cc(OCCCc3ccccc3)ccc2c2ccnc(C)c21", "IC50": 21.5}
{"compound": "CCCCOc1ccc2c3cc[n+](Cc4ccccc4)c(C)c3n(CC)c2c1", "IC50": 6.9}
{"system": "HT-29", "assay": "Cytotoxicity against human HT-29 cells by MTT assay", "format": "functional, cell-based", "outline": "as §1", "units": {"IC50": "µM"}}
{"compound": "CCCCn1c2cc(OCC(C)C)ccc2c2ccnc(C)c21", "IC50": 20.1}
{"compound": "CCCCn1c2cc(OC(CC)CC)ccc2c2ccnc(C)c21", "IC50": 25.1}
{"compound": "CCCCn1c2cc(OCCCc3ccccc3)ccc2c2ccnc(C)c21", "IC50": 51.2}
{"compound": "CCCCOc1ccc2c3cc[n+](Cc4ccccc4)c(C)c3n(CC)c2c1", "IC50": 6.4}
{"system": "Bel-7402", "assay": "Cytotoxicity against human Bel7402 cells by MTT assay", "format": "functional, cell-based", "outline": "as §1", "units": {"IC50": "µM"}}
{"compound": "CCCCn1c2cc(OCC(C)C)ccc2c2ccnc(C)c21", "IC50": 25.6}
{"compound": "CCCCn1c2cc(OC(CC)CC)ccc2c2ccnc(C)c21", "IC50": 21.5}
{"compound": "CCCCn1c2cc(OCCCc3ccccc3)ccc2c2ccnc(C)c21", "IC50": "> 100"}
{"compound": "CCCCOc1ccc2c3cc[n+](Cc4ccccc4)c(C)c3n(CC)c2c1", "IC50": 2.9}
{"system": "786-0", "assay": "Cytotoxicity against human 786-0 cells by MTT assay", "format": "functional, cell-based", "outline": "as §1", "units": {"IC50": "µM"}}
{"compound": "CCCCn1c2cc(OCC(C)C)ccc2c2ccnc(C)c21", "IC50": 14.4}
{"compound": "CCCCn1c2cc(OC(CC)CC)ccc2c2ccnc(C)c21", "IC50": 13.4}
{"compound": "CCCCn1c2cc(OCCCc3ccccc3)ccc2c2ccnc(C)c21", "IC50": 12.9}
{"compound": "CCCCOc1ccc2c3cc[n+](Cc4ccccc4)c(C)c3n(CC)c2c1", "IC50": 7.8}
{"system": "KB", "assay": "Cytotoxicity against human KB cells by MTT assay", "format": "functional, cell-based", "outline": "as §1", "units": {"IC50": "µM"}}
{"compound": "CCCCn1c2cc(OCC(C)C)ccc2c2ccnc(C)c21", "IC50": 19.4}
{"compound": "CCCCn1c2cc(OC(CC)CC)ccc2c2ccnc(C)c21", "IC50": 19.8}
{"compound": "CCCCn1c2cc(OCCCc3ccccc3)ccc2c2ccnc(C)c21", "IC50": 41.6}
{"compound": "CCCCOc1ccc2c3cc[n+](Cc4ccccc4)c(C)c3n(CC)c2c1", "IC50": "< 1.7"}
{"system": "SCaBER", "assay": "Cytotoxicity against human SCaBER cells by MTT assay", "format": "functional, cell-based", "outline": "as §1", "units": {"IC50": "µM"}}
{"compound": "CCCCn1c2cc(OCC(C)C)ccc2c2ccnc(C)c21", "IC50": 15.9}
{"compound": "CCCCn1c2cc(OC(CC)CC)ccc2c2ccnc(C)c21", "IC50": 43.8}
{"compound": "CCCCn1c2cc(OCCCc3ccccc3)ccc2c2ccnc(C)c21", "IC50": 20.3}
{"compound": "CCCCOc1ccc2c3cc[n+](Cc4ccccc4)c(C)c3n(CC)c2c1", "IC50": 21.8}
{"system": "HeLa", "assay": "Cytotoxicity against human HeLa cells by MTT assay", "format": "functional, cell-based", "outline": "as §1", "units": {"IC50": "µM"}}
{"compound": "CCCCn1c2cc(OCC(C)C)ccc2c2ccnc(C)c21", "IC50": 40.7}
{"compound": "CCCCn1c2cc(OC(CC)CC)ccc2c2ccnc(C)c21", "IC50": 28.2}
{"compound": "CCCCn1c2cc(OCCCc3ccccc3)ccc2c2ccnc(C)c21", "IC50": 24.7}
{"compound": "CCCCOc1ccc2c3cc[n+](Cc4ccccc4)c(C)c3n(CC)c2c1", "IC50": 2.4}
{"system": "OS-RC-2", "assay": "Cytotoxicity against human OS-RC2 cells by MTT assay", "format": "functional, cell-based", "outline": "as §1", "units": {"IC50": "µM"}}
{"compound": "CCCCn1c2cc(OCC(C)C)ccc2c2ccnc(C)c21", "IC50": 30.5}
{"compound": "CCCCn1c2cc(OC(CC)CC)ccc2c2ccnc(C)c21", "IC50": 26.9}
{"compound": "CCCCOc1ccc2c3cc[n+](Cc4ccccc4)c(C)c3n(CC)c2c1", "IC50": 8.8}
{"system": "not listed separately", "assay": "Cytotoxicity against human Blu-87 cells by MTT assay", "format": "functional, cell-based", "outline": "as §1", "units": {"IC50": "µM"}}
{"compound": "CCCCn1c2cc(OCC(C)C)ccc2c2ccnc(C)c21", "IC50": 17.4}
{"compound": "CCCCn1c2cc(OC(CC)CC)ccc2c2ccnc(C)c21", "IC50": 16}
{"compound": "CCCCn1c2cc(OCCCc3ccccc3)ccc2c2ccnc(C)c21", "IC50": 26.9}
{"compound": "CCCCOc1ccc2c3cc[n+](Cc4ccccc4)c(C)c3n(CC)c2c1", "IC50": 22.9}
{"system": "U-251", "assay": "Cytotoxicity against human U251 cells by MTT assay", "format": "functional, cell-based", "outline": "as §1", "units": {"IC50": "µM"}}
{"compound": "CCCCn1c2cc(OCC(C)C)ccc2c2ccnc(C)c21", "IC50": 32.3}
{"compound": "CCCCn1c2cc(OC(CC)CC)ccc2c2ccnc(C)c21", "IC50": 25.1}
{"compound": "CCCCn1c2cc(OCCCc3ccccc3)ccc2c2ccnc(C)c21", "IC50": 29.9}
{"compound": "CCCCOc1ccc2c3cc[n+](Cc4ccccc4)c(C)c3n(CC)c2c1", "IC50": 14.2}
{"system": "CWR22R", "assay": "Cytotoxicity against human 22Rv1 cells by MTT assay", "format": "functional, cell-based", "outline": "as §1", "units": {"IC50": "µM"}}
{"compound": "CCCCn1c2cc(OCCCc3ccccc3)ccc2c2ccnc(C)c21", "IC50": 40.5}
{"system": "769-P", "assay": "Cytotoxicity against human 769-P cells by MTT assay", "format": "functional, cell-based", "outline": "as §1", "units": {"IC50": "µM"}}
{"compound": "CCCCn1c2cc(OCC(C)C)ccc2c2ccnc(C)c21", "IC50": 4}
{"compound": "CCCCn1c2cc(OC(CC)CC)ccc2c2ccnc(C)c21", "IC50": 22.2}
{"compound": "CCCCn1c2cc(OCCCc3ccccc3)ccc2c2ccnc(C)c21", "IC50": 21.3}
{"compound": "CCCCOc1ccc2c3cc[n+](Cc4ccccc4)c(C)c3n(CC)c2c1", "IC50": 4.6}
{"system": "HepG2", "assay": "Cytotoxicity against human HepG2 cells by MTT assay", "format": "functional, cell-based", "outline": "as §1", "units": {"IC50": "µM"}}
{"compound": "CCCCn1c2cc(OCC(C)C)ccc2c2ccnc(C)c21", "IC50": 15.3}
{"compound": "CCCCn1c2cc(OC(CC)CC)ccc2c2ccnc(C)c21", "IC50": 15.6}
{"compound": "CCCCn1c2cc(OCCCc3ccccc3)ccc2c2ccnc(C)c21", "IC50": 15.6}
{"compound": "CCCCOc1ccc2c3cc[n+](Cc4ccccc4)c(C)c3n(CC)c2c1", "IC50": 10}
{"system": "BGC-823", "assay": "Cytotoxicity against human BGC823 cells by MTT assay", "format": "functional, cell-based", "outline": "as §1", "units": {"IC50": "µM"}}
{"compound": "CCCCn1c2cc(OCC(C)C)ccc2c2ccnc(C)c21", "IC50": 23.4}
{"compound": "CCCCn1c2cc(OC(CC)CC)ccc2c2ccnc(C)c21", "IC50": 16.7}
{"compound": "CCCCn1c2cc(OCCCc3ccccc3)ccc2c2ccnc(C)c21", "IC50": 13.8}
{"compound": "CCCCOc1ccc2c3cc[n+](Cc4ccccc4)c(C)c3n(CC)c2c1", "IC50": 10.9}
{"system": "A549", "assay": "Cytotoxicity against human A549 cells by MTT assay", "format": "functional, cell-based", "outline": "as §1", "units": {"IC50": "µM"}}
{"compound": "CCCCn1c2cc(OCC(C)C)ccc2c2ccnc(C)c21", "IC50": 30}
{"compound": "CCCCn1c2cc(OC(CC)CC)ccc2c2ccnc(C)c21", "IC50": 21}
{"compound": "CCCCn1c2cc(OCCCc3ccccc3)ccc2c2ccnc(C)c21", "IC50": 28.1}
{"compound": "CCCCOc1ccc2c3cc[n+](Cc4ccccc4)c(C)c3n(CC)c2c1", "IC50": 13}
